# ChEMBL document CHEMBL1137710, “Synthesis and in vitro antitumor activity of new quinoxaline derivatives” (2009)
# Key:
# Format in all cases: functional
# NCI-H460 = assay: Anticancer activity against human NCI-H460 cells assessed as cell growth at 100 uM after 48 hrs by sulforhodamine B assay; conditions: NCI-H460, 48 h, read-out: Activity
# MCF7 [1] = assay: Anticancer activity against human MCF7 cells assessed as cell growth at 100 uM after 48 hrs by sulforhodamine B assay; conditions: MCF7, 48 h, read-out: Activity
# SF-268 [2] = assay: Anticancer activity against human SF268 cells assessed as cell growth at 100 uM after 48 hrs by sulforhodamine B assay; conditions: SF-268, 48 h, read-out: Activity
# [3] = Growth inhibition of human […] cells after 48 hrs by sulforhodamine B assay
# Outline: (§1)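 NCI 60-human-tumor-cell-line panel, with compounds tested over a 5-log dose range. Values are taken from dose-response curves as log10 molar concentrations: GI50 is 50% net growth inhibition, TGI is total growth inhibition, and LC50 is 50% net cell death.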
# SR = assay: Growth inhibition of human SR cells after 48 hrs by sulforhodamine B assay
# Outline: (§2)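 Run in the NCI 60-human-tumour-cell-line panel, tested over a 5-log dose range. Dose–response curves gave three values per cell line, each as a log10 molar concentration: GI50 (50% inhibition of net cell growth), TGI (total inhibition of net growth) and LC50 (50% net cell death). The mean graph midpoint is the arithmetic mean over all lines, with insensitive lines entered at the highest concentration tested.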
# A549 = assay: Growth inhibition of human A549 cells after 48 hrs by sulforhodamine B assay; conditions: A549, 48 h; outline: as §1
# NCI-H23 = assay: Growth inhibition of human NCI-H23 cells after 48 hrs by sulforhodamine B assay; conditions: NCI-H23, 48 h; outline: as §1
# NCI-H322M = assay: Growth inhibition of human NCI-H322M cells after 48 hrs by sulforhodamine B assay; outline: as §1
# COLO 205 = assay: Growth inhibition of human COLO205 cells after 48 hrs by sulforhodamine B assay; conditions: COLO 205, 48 h; outline: as §1
# HCT-116 = assay: Growth inhibition of human HCT116 cells after 48 hrs by sulforhodamine B assay; conditions: HCT-116, 48 h; outline: as §1
# SW-620 = assay: Growth inhibition of human SW620 cells after 48 hrs by sulforhodamine B assay; conditions: SW-620, 48 h; outline: as §2
# SF-268 [4] = assay: Growth inhibition of human SF268 cells after 48 hrs by sulforhodamine B assay; conditions: SF-268, 48 h; outline: as §1
# SF-295 = assay: Growth inhibition of human SF295 cells after 48 hrs by sulforhodamine B assay; conditions: SF-295, 48 h; outline: as §1
# SNB-19 = assay: Growth inhibition of human SNB19 cells after 48 hrs by sulforhodamine B assay; conditions: SNB-19, 48 h; outline: as §2
# U-251 = assay: Growth inhibition of human U251 cells after 48 hrs by sulforhodamine B assay; conditions: U-251, 48 h; outline: as §2
# LOX IMVI = assay: Growth inhibition of human LOXIMVI cells after 48 hrs by sulforhodamine B assay; outline: as §1
# SK-MEL-2 = assay: Growth inhibition of human SK-MEL-2 cells after 48 hrs by sulforhodamine B assay; conditions: SK-MEL-2, 48 h; outline: as §1
# SK-MEL-28 = assay: Growth inhibition of human SK-MEL-28 cells after 48 hrs by sulforhodamine B assay; conditions: SK-MEL-28, 48 h; outline: as §1
# SK-MEL-5 = assay: Growth inhibition of human SK-MEL-5 cells after 48 hrs by sulforhodamine B assay; conditions: SK-MEL-5, 48 h; outline: as §1
# UACC-257 = assay: Growth inhibition of human UACC257 cells after 48 hrs by sulforhodamine B assay; conditions: UACC-257, 48 h; outline: as §2
# IGROV-1 = assay: Growth inhibition of human IGROV1 cells after 48 hrs by sulforhodamine B assay; conditions: IGROV-1, 48 h; outline: as §1
# OVCAR-5 = assay: Growth inhibition of human OVCAR5 cells after 48 hrs by sulforhodamine B assay; conditions: OVCAR-5, 48 h; outline: as §1
# OVCAR-8 = assay: Growth inhibition of human OVCAR8 cells after 48 hrs by sulforhodamine B assay; conditions: OVCAR-8, 48 h; outline: as §1
# RXF 393 = assay: Growth inhibition of human RXF393 cells after 48 hrs by sulforhodamine B assay; conditions: RXF 393, 48 h; outline: as §1
# PC-3 = assay: Growth inhibition of human PC3 cells after 48 hrs by sulforhodamine B assay; conditions: PC-3, 48 h; outline: as §1
# DU-145 = assay: Growth inhibition of human DU145 cells after 48 hrs by sulforhodamine B assay; conditions: DU-145, 48 h; outline: as §1
# [5] = Growth inhibition of human Hs 578T cells after 48 hrs by sulforhodamine B assay; outline: as §1
# MDA-MB-435 = assay: Growth inhibition of human MDA-MB-435 cells after 48 hrs by sulforhodamine B assay; conditions: MDA-MB-435, 48 h; outline: as §1
# MCF7 [6] = assay: Growth inhibition of human MCF7 cells after 48 hrs by sulforhodamine B assay; conditions: MCF7, 48 h; outline: as §1
# [7] = read-out: pLC50 (the source's name) (converted)
structure (smiles),measurement,setting,value
COc1cc(OC)cc(Oc2nc3cc(N)cc(N)c3nc2-c2ccccc2)c1,growth at 100 µM,NCI-H460,2%
same,growth at 100 µM,MCF7 [1],0%
same,growth at 100 µM,SF-268 [2],1%
same,GI50,[3],2.88 µM
same,TGI,[3]; read-out: pTGI (converted),8.51 µM
same,GI50,SR,1.86 µM
same,TGI,SR; read-out: pTGI (converted),28.8 µM
same,GI50,A549,2.88 µM
same,TGI,A549; read-out: pTGI (converted),13.2 µM
same,GI50,NCI-H23,1.7 µM
same,TGI,NCI-H23; read-out: pTGI (converted),12.6 µM
same,GI50,NCI-H322M,2.24 µM
same,TGI,NCI-H322M; read-out: pTGI (converted),15.1 µM
same,GI50,COLO 205,10.7 µM
same,TGI,COLO 205; read-out: pTGI (converted),22.4 µM
same,GI50,HCT-116,2.34 µM
same,TGI,HCT-116; read-out: pTGI (converted),10 µM
same,GI50,SW-620,2.24 µM
same,CC50,SW-620; [7],31.6 µM
same,TGI,SW-620; read-out: pTGI (converted),10.2 µM
same,GI50,SF-268 [4],1.74 µM
same,TGI,SF-268 [4]; read-out: pTGI (converted),7.08 µM
same,GI50,SF-295,2.19 µM
same,TGI,SF-295; read-out: pTGI (converted),8.51 µM
same,GI50,SNB-19,2.51 µM
same,TGI,SNB-19; read-out: pTGI (converted),12.6 µM
same,GI50,U-251,2.63 µM
same,TGI,U-251; read-out: pTGI (converted),10.7 µM
same,GI50,LOX IMVI,2.95 µM
same,TGI,LOX IMVI; read-out: pTGI (converted),12.9 µM
same,GI50,SK-MEL-2,2.29 µM
same,CC50,SK-MEL-2; [7],38 µM
same,TGI,SK-MEL-2; read-out: pTGI (converted),10.2 µM
same,GI50,SK-MEL-28,3.16 µM
same,CC50,SK-MEL-28; [7],38.9 µM
same,TGI,SK-MEL-28; read-out: pTGI (converted),15.5 µM
same,GI50,SK-MEL-5,1.91 µM
same,CC50,SK-MEL-5; [7],24.5 µM
same,TGI,SK-MEL-5; read-out: pTGI (converted),6.46 µM
same,GI50,UACC-257,2.19 µM
same,CC50,UACC-257; [7],37.2 µM
same,TGI,UACC-257; read-out: pTGI (converted),12.3 µM
same,GI50,IGROV-1,2.63 µM
same,CC50,IGROV-1; [7],38 µM
same,TGI,IGROV-1; read-out: pTGI (converted),12.3 µM
same,GI50,OVCAR-5,3.24 µM
same,CC50,OVCAR-5; [7],40.7 µM
same,TGI,OVCAR-5; read-out: pTGI (converted),16.2 µM
same,GI50,OVCAR-8,2.88 µM
same,CC50,OVCAR-8; [7],50.1 µM
same,TGI,OVCAR-8; read-out: pTGI (converted),16.2 µM
same,GI50,RXF 393,5.37 µM
same,CC50,RXF 393; [7],44.7 µM
same,TGI,RXF 393; read-out: pTGI (converted),18.2 µM
same,GI50,PC-3,10.2 µM
same,CC50,PC-3; [7],72.4 µM
same,TGI,PC-3; read-out: pTGI (converted),27.5 µM
same,GI50,DU-145,21.9 µM
same,CC50,DU-145; [7],> 100 µM
same,TGI,DU-145; read-out: pTGI (converted),57.5 µM
same,GI50,[5],1.32 µM
same,CC50,[5]; [7],25.7 µM
same,TGI,[5]; read-out: pTGI (converted),4.17 µM
same,GI50,MDA-MB-435,0.389 µM
same,CC50,MDA-MB-435; [7],5.01 µM
same,TGI,MDA-MB-435; read-out: pTGI (converted),1.82 µM
same,GI50,MCF7 [6],1.7 µM
same,CC50,MCF7 [6]; [7],14.5 µM
same,TGI,MCF7 [6]; read-out: pTGI (converted),4.57 µM
